Test results taken from ChEMBL document CHEMBL4610011, “Bilobalide and PC12 cells: A structure activity relationship study” (Bioorg Med Chem, 2020).
The source made the active and inactive calls. The rule behind the calls is not given here.

Experiments:
PC-12 [1] = experiment: Induction of neurite outgrowth in rat PC12 cells at 0.26 ug/ml incubated for 24 hrs by microscopic analysis; assay type: functional, cell-based
Summary of the method: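 PC12 cells (2,000/well, collagen I) were treated for 24 h in DMEM with 1% FBS, 1% horse serum and 10 ng/mL NGF containing substance, then cultured 24 h in the same medium without Aβ. Cells were imaged by microscopy before the viability read-out. Cells with neurites equal to, twice, or more than twice the cell length were counted.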

PC-12 [2] = experiment: Neuroprotective activity against amyloid beta (1 to 40 residues)-induced toxicity in rat PC12 cells at 0.26 ug/mL pretreated for 24 hrs followed by 1 uM amyloid beta (1 to 40 residues) challenge and measured after 24 hrs by WST-8 assay
PC-12 [3] = experiment: Induction of cell proliferation in rat PC12 cells assessed as increase in cell viability at 0.26 ug/ml after 24 hrs in presence of 10 ng/ml NGF by WST-8 assay; assay type: functional, cell-based
Summary of the method: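 PC12 cells were seeded at 2,000 cells/well on type I collagen and grown 24 h in DMEM with 10% FBS and 10% horse serum at 37 °C, 5% CO₂. They were then given 24 h in DMEM with 1% FBS, 1% horse serum and 10 ng/mL NGF plus substance, followed by 24 h without Aβ. Viability was read by 10% WST-8 for 1–2 h at A450, relative to 0.004% DMSO vehicle.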

SMILES | Activity (PC-12 [1]) | Activity (PC-12 [2]) | Activity (PC-12 [3])
CC(C)(C)[C@]1(O)C[C@@H]2OC(O)C[C@]2(CO)[C@@]12COC[C@@H]2O (stereo partly drawn) | inactive | inactive | Active
CC(C)(C)[C@@]12C[C@@H]3OC(=O)C[C@]3(C(=O)O1)[C@@]21[C@H](OC(=O)c2ccc(Br)cc2)OC(=O)[C@@H]1OC(=O)c1ccc(Br)cc1 | Active | Active | 
CC(C)(C)C1=C(C=O)[C@](CC(=O)OCc2ccccc2)(C(=O)OCc2ccccc2)C=C1 | Active | Active | 
CC(C)(C)[C@]1(O)C[C@@H]2OC(=O)C[C@@]23C(=O)O[C@@H]2OC(=O)[C@H](O)[C@]213 | Active | Active | Active
CC(=O)O[C@@H]1OC(=O)[C@H](OC(C)=O)[C@]12[C@@]13CC(=O)O[C@H]1C[C@]2(C(C)(C)C)OC3=O | Active | Active | Active
